High-throughput results from PubChem.
HCT116 PTEN-null – growth suppressors of cells with PTEN tumor suppressor deletion; HCT116 PTEN-null viability, CellTiter-Glo, 60 h; active compounds read low; viability, % at 10 µM; hit rate 1.2% among 140,000; AID 827;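 active = viability at or below a set limit, 4 SD under the median of all tested compounds, cut at about 3.7% in these data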;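 also: PTEN knockout HCT116 line with beta catenin targeted HCT116 as companion control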
HCT116 bCat-KO – beta-catenin-lacking colon tumor cell growth suppression. hit rate 1.5% among 140,000. viability, % at 10 µM. HCT116 beta-catenin knockout viability, CellTiter-Glo, 60 h; active compounds read low;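 active = viability at or under a set limit, the compound median less 4 SD, cut at about 6% in these data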
Yeast growth inh – yeast BB579 growth reduction in restrictive medium; hit rate 0.51% among 140,000; S. cerevisiae BB579 growth, OD615, 48 h; inhibition, % at 10 µM;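 active = inhibition above a set limit, 3 SD over the mean compound inhibition, cut at about 44% in these data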
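Test system: DeaD yeast strain BB579 / Buffer or medium: restrictive glucose-based CSMM-D medium / Doses: single 10 µM dose / Schedule: 4 h cell preincubation, 48 h compound exposure, 30 °C humidified / Technique: culture absorbance at 615 nm / Controls: amphotericin B positive control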
sdo1 growth – sdo1-depleted yeast growth rescue | S. cerevisiae sdo1-depleted JHY4D growth rescue, OD600 30 h; active compounds read high; pdr5 snq2 efflux-pump mutant strain | z-score at 10 µM | hit rate 0.21% among 140,000 | AID 817;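 active = z-score above 3 at both the 24 hr and the 30 hr optical density reads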
Yeast life ext – yeast lifespan extension. S. cerevisiae growth with nicotinamide, OD615; deaD strain in restrictive glucose medium. inhibition of the nicotinamide effect, % at 10 µM. hit rate 0.68% among 130,000. AID 775;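 active = inhibition above a set limit, placed 3 SD over the median of all compounds, cut at about 26% in these data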
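Test system – modified budding yeast, DeaD strain · Compound – single dose 10 µM compound, 0.25% DMSO · Times – culture preincubation 4 h, compound exposure 48 h, both 30 °C · Detection – optical density (absorbance) at 615 nm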
Numbers stand for hits; - = inactive; . = no result shown. Sampled rows, rich in hits. Any-hit rate of the full collection: about 2.8%.

SMILES	HCT116 PTEN-null	HCT116 bCat-KO	Yeast growth inh	sdo1 growth	Yeast life ext
Nc1nc(Cl)cc(N2CCC(c3cc(-c4ccc(Cl)cc4Cl)n[nH]3)CC2)n1	-	3.2	-	-	-
COc1cc(/C=N/n2c(C)nnc2C)cc(OC)c1OC	-	-	-	-	-
Cc1cccc(Cn2c(=O)n(-c3ccc(CC(=O)NCc4ccco4)cc3)c(=O)c3sccc32)c1	-	-	-	-	-
Oc1ccc(/C=N/Nc2ncc(Br)cn2)c(O)c1	-	6.0	-	-	-
CCC(=O)Nc1cccc(C(=O)/C=C/c2ccccc2)c1	1.4	1.6	-	-	-
Cc1ccc(N/N=C/c2c(O)cc(C)oc2=O)cc1	-	-	96	-	-
O=C(/C=C/c1cccs1)Nc1cccc(NC(=O)/C=C/c2cccs2)n1	-	-	-	-	-
CN1CCC(Oc2ccccc2Sc2ccccc2)CC1	-	-	-	-	-
Cc1cccc(Nc2cc(C)c3c(O)cccc3n2)c1C	-	-	-	-	-
CC(C)Oc1ccc(C(CC(=O)O)NC(=O)c2cccs2)cc1 (stereo not drawn)	-	-	-	-	-
O=C(CS(=O)CC(=O)N(c1ccccc1)C(C(=O)NC1CCCC1)c1cccs1)Nc1ccc(F)cc1 (stereo not drawn)	-	-	-	-	-
COC(=O)C1=C(O)C(C(=O)OC)C(c2ccc(C)cc2)C(C#N)(C#N)C1c1ccc(C)cc1 (stereo not drawn)	-	-	-	-	.
COC(=O)c1ccc(COc2ccccc2/C=C(\C#N)C(=O)Nc2c(C)cccc2C)cc1	1.8	2.4	-	-	-
Cc1cccc(NC(=O)CC(C)(C)C)c1	-	-	-	-	-
COc1cccc(/C=N/Nc2cc(-n3nc(C)cc3-c3ccccc3)ncn2)c1O	3.5	3.8	-	-	-
Cc1ccc(S(=O)(=O)N2CCC(C(=O)NCCCOC(C)C)CC2)cc1	-	-	-	-	-
Cc1ccc(S(=O)(=O)/C(=C/Cl)NC(=O)c2ccccc2)cc1	-	6.0	-	-	-
O=C(CSc1nnc(-c2ccccc2O)o1)Oc1ccc(Br)cc1	-	-	-	-	-
Cc1ccc(NC2=C/C(=N/S(=O)(=O)c3cccs3)c3ccccc3C2=O)cc1C	-	-	-	-	-
COc1ccc(-c2n[nH]c(C)c2-c2ccc(Cl)cc2)c(O)c1	-	-	100	-	-
CC(=O)C1=C(O)C(=O)N(c2ccc(C)cc2)C1c1ccccn1 (stereo not drawn)	-	-	-	-	.
Cn1cnc([N+](=O)[O-])c1S(=O)(=O)c1cccc(Cl)c1	0.9	1.2	-	-	-
Cc1ccccc1NC(=O)c1ccc2c(c1)OCCO2	1.9	-	-	-	-
COC(=O)c1cc(NC(=O)c2ccc(Cn3cc(Cl)cn3)o2)cc(C(=O)OC)c1	-	-	-	-	-
O=C(CCC(=O)OCC(=O)c1ccc(Cl)cc1)NC1CCCCC1	-	-	-	-	-
SMILES	HCT116 PTEN-null	HCT116 bCat-KO	Yeast growth inh	sdo1 growth	Yeast life ext
Cc1nn(-c2ccccc2)c(Cl)c1C(=O)N1CCN(c2ncnc3c2cnn3-c2ccccc2)CC1	-	6.0	-	-	-
COc1cc(CNCCc2c[nH]c3ccccc23)ccc1OCc1ccc(F)cc1	2.0	1.5	-	-	-
CCN(CC)CCNc1ncnc2c1sc1nc(N3CCOCC3)c3c(c12)CC(C)(C)SC3	1.5	1.6	-	-	-
CCCOC(=O)c1ccc(Oc2c(-c3ccc(OC)cc3O)n[nH]c2C)cc1	-	3.5	-	-	-
O=c1c(-c2ccccc2)nc(-c2ccccc2)cn1O	-	-	49	-	-
CN1C(=O)c2cccc3c(Cl)ccc(c23)C1=O	-	-	61	-	-
Cc1ccc(NC(=O)c2ccc3c(c2)OCCO3)cc1	-	-	-	-	-
Oc1cccc2ccc(/C=C/c3cccs3)nc12	3.8	-	59	-	-
COc1ccccc1/C=C1\CCCC2=C1Nc1nnnn1C2c1ccccc1OC (stereo not drawn)	1.7	4.0	-	-	-
C=CCn1c(SCC(=O)c2[nH]c(C)c(C(=O)OCC)c2C)nc2scc(-c3ccccc3)c2c1=O	1.3	2.0	-	-	-
Clc1cccc2c1Sc1ccccc1CC2N1CCNCC1 (stereo not drawn)	0.8	1.0	-	-	-
CCSc1nc2ccccc2n1S(=O)(=O)c1ccccc1	-	-	46	-	-
COc1ccc(CNS(=O)(=O)c2cc(OCC(N)=O)c(C)cc2Cl)cc1	-	-	-	-	-
CC(NC(=O)c1csc2ccccc12)C1CCCO1 (stereo not drawn)	-	-	-	-	-
O=C(C1CCCCC1)N1CCC(c2nc3ccccc3[nH]2)CC1	-	-	-	-	-
CCOC(=O)N1CCN(S(=O)(=O)c2ccc(F)c(C(=O)Nc3cccc(C)c3C)c2)CC1	.	-	-	-	45.2
Cc1cccc(C(=O)Oc2csc(=S)n2C(=O)c2cccc(C)c2)c1	-	-	44	-	.
CCC(C)C(NC(=O)C1CCC(C)CC1)C(=O)NCc1ccccn1 (stereo not drawn)	-	-	-	-	-
O=S(=O)(Nc1ccc(-c2nc3ccccc3o2)cc1)c1ccccc1	-	-	45.7	-	-
COc1cccc(-c2nc(Cc3ccc(OC)c(OC)c3)no2)c1	-	-	-	-	-
COC(=O)Cn1c2ccccc2c2nc(C)sc21	-	-	49	-	-
Cc1ccc(NC(=O)C2CCN(S(=O)(=O)c3c(C)n[nH]c3C)CC2)nc1	-	-	-	-	-
Cn1cc([N+](=O)[O-])c(C(=O)Nc2nc(-c3ccc(Cl)cc3)cs2)n1	1.4	2.1	-	-	-
CCC(=O)Nc1cccc(C(=O)c2ccccc2)c1	-	-	-	-	-
CC1(C)CC(=O)C=C(Nc2ccc(S(N)(=O)=O)cc2)C1	-	-	-	-	-
SMILES	HCT116 PTEN-null	HCT116 bCat-KO	Yeast growth inh	sdo1 growth	Yeast life ext
COC(=O)c1ccc(C(=O)OC)c(NC(=S)N2CCCC(C)C2)c1 (stereo not drawn)	-	-	-	-	-
C=C(C)CSc1nnc([C@@H](NC(=O)OC(C)(C)C)C(C)CC)o1 (stereo partly drawn)	-	-	-	-	-
COc1ccc(S(=O)(=O)N2CCCC(C(=O)NC3CCCCC3)C2)cc1 (stereo not drawn)	-	-	-	-	-
CC(C)(C)n1nc2c(c1NC(=O)COc1ccc3ccccc3c1)CS(=O)(=O)C2	-	-	-	-	-
CCCn1c(NCc2c[nH]c3ccccc23)nc2ccccc21	-	-	-	-	-
COc1ccc(C(C(=O)NC2CCCCC2)N(C(=O)CCl)c2cccc(Cl)c2)cc1 (stereo not drawn)	1.6	2.3	-	-	-
Cc1cc(C(=O)CSc2n[nH]c(N)n2)c(C)n1-c1ccc2c(c1)OCO2	-	-	-	-	-
Nc1nc(Cl)cc(N2CCOCC2)n1	-	-	-	-	-
Cc1cc(=O)[nH]c(SCc2nc3ccccc3s2)n1	-	-	45.5	-	-
O=C(N/N=C/c1ccc(O)cc1)/C(=C/c1ccccc1)CCO	-	-	-	-	-
